In ChEMBL document CHEMBL1148216, “New nardosinanes and 19-oxygenated ergosterols from the soft coral Nephthea armata collected in Taiwan” (J Nat Prod, 2004):

Experiments:
Format in all cases: functional, cell-based
P388 = assay: Cytotoxicity against mouse P388 cells
Method in brief: (§1)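 Cytotoxicity was run by a previously described procedure, with mithramycin as the positive control, and IC50 values were derived. P-388 cells were a gift from an academic laboratory, and the A549 and HT-29 cells were obtained from a culture collection.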

A549 = assay: Cytotoxicity against human A549 cells; method in brief: as §1
HT-29 = assay: Cytotoxicity against human HT29 cells; method in brief: as §1

| SMILES | IC50 (P388) [µM] | IC50 (A549) [µM] | IC50 (HT-29) [µM] |
| --- | --- | --- | --- |
| C[C@@H]1C(=O)O[C@H]2CCC3=CC(=O)C[C@H](C)[C@@]3(C)[C@H]21 | > 50 | > 50 | > 50 |
| C[C@H]1[C@H]2[C@@H](CCC3=C[C@@H](O)C[C@H](C)[C@]32C)O[C@@H]1O [ARMATIN A] | > 50 | > 50 | > 50 |
| C[C@@H]1C(=O)O[C@@H]2CCC3=C[C@@H](O)C[C@H](C)[C@@]3(C)[C@@H]12 [ARMATIN B] | > 50 | > 50 | > 50 |
| CO[C@H]1O[C@@H]2CCC3=C[C@@H](O)C[C@H](C)[C@@]3(C)[C@H]2[C@@H]1C [ARMATIN C] | > 50 | > 50 | > 50 |
| CO[C@@H]1O[C@H]2CCC3=C[C@@H](O)C[C@H](C)[C@@]3(C)[C@H]2[C@@H]1C [ARMATIN D] | > 50 | > 50 | > 50 |
| CO[C@@H]1O[C@H]2CCC3=CC(=O)C[C@H](C)[C@@]3(C)[C@H]2[C@@H]1C [ARMATIN E] | > 50 | > 50 | > 50 |
| C=C(CC[C@@H](C)[C@H]1CC[C@H]2[C@@H]3C[C@H]4O[C@]45C[C@@H](O)CC[C@]5(COC(C)=O)[C@H]3CC[C@]12C)C(C)C [ARMATINOL A] | 6.1 | 7.6 | 6.5 |
| C=C(CC[C@@H](C)[C@H]1CC[C@H]2[C@@H]3C[C@@H](O)[C@@]4(O)C[C@@H](O)CC[C@]4(COC(C)=O)[C@H]3CC[C@]12C)C(C)C [ARMATINOL B] | 3.2 | – | 3.1 |
| CO[C@H](C(=O)[C@@H](O)[C@@H](C)O)[C@@H]1Cc2cc3cc(O[C@H]4C[C@@H](O[C@@H]5C[C@@H](O)[C@H](O)[C@@H](C)O5)[C@H](O)[C@@H](C)O4)c(C)c(O)c3c(O)c2C(=O)[C@H]1O[C@H]1C[C@@H](O[C@@H]2C[C@@H](O)[C@@H](O[C@@H]3C[C@](C)(O)[C@H](O)[C@@H](C)O3)[C@@H](C)O2)[C@H](O)[C@@H](C)O1 [PLICAMYCIN] | 0.1 | 0.2 | 0.3 |
